# From PubChem
# Mdm2 MdmX PPI: inhibitors of human Mdm2-MdmX association, primary screen, cell-based, luminescence, split luciferase, SaOS-2, uHTS; SaOS-2 split-luciferase Mdm2/MdmX complementation; inhibition, % at 8 µM; 330,000 compounds, 3% hits; AID 485346, 2010;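 active = inhibition of at least 50% at 8 µM in the primary screen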
# 697 NFkB inh: inhibitors of PMA/ionomycin-induced NF-kB reporter, 697 cells, primary screen, B-cell NF-kB inhibitor project, cell-based, luminescence, uHTS; 697 B-cell NF-kB luciferase reporter, 16 h; inhibition, % at 4 µM; 330,000 compounds, 0.33% hits; AID 435022, 2010; in the data active = inhibition above about 35%
# Jurkat NFkB inh: inhibitors of induced NF-kB luciferase reporter, primary screen, TCR NF-kB activation inhibitor project, cell-based, luminescence, uHTS | Jurkat, PMA/ionomycin-induced NF-kB luciferase reporter | inhibition, % at 4 µM | 330,000 compounds, 0.53% hits | AID 435003, 2010; in the data active = inhibition above about 50%
# IMP-1 inhibitor: IMP-1 metallo-beta-lactamase inhibitors, primary screen, biochemical, epi-absorbance readout, Pseudomonas aeruginosa enzyme. metallo-beta-lactamase IMP-1 (Pseudomonas aeruginosa). purified IMP-1, nitrocefin hydrolysis, epi-absorbance fluorescence. 290,000 compounds, 0.45% hits. AID 1556, 2009. inhibition, % at 5.6 µM;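 active = inhibition above the mean plus 3 SD of all compounds in the same screening run, cut at about 4.5% in these data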;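 note: 0% = IMP-1 with DMSO and 100% = DMSO wells lacking enzyme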
#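 Assay system: purified IMP-1; Quantity: IMP-1 0.2 nM before substrate addition; Medium: HEPES buffer pH 7.1 with ZnSO4 and Brij 35; Incubation: 15 min enzyme–compound preincubation, then 25 min nitrocefin reaction, 25 °C; Signal: fluorescence quenching readout, ex 480/em 530 nm; Controls: DMSO with and without IMP-1; Repeats: singlicate testing.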
# VIM-2 inhibitor: VIM-2 metallo-beta-lactamase inhibitors, primary screen, biochemical, epi-absorbance readout, Pseudomonas aeruginosa enzyme. purified VIM-2, nitrocefin hydrolysis, epi-absorbance fluorescence. inhibition, % at 5.6 µM. 290,000 compounds, 0.89% hits. AID 1527, 2009;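 active = inhibition above the mean of all tested compounds plus 3 SD, cutoff set per screening run, cut at about 7.5% in these data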;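 note: red hydrolysis product quenches plate fluorescence so inhibitors raise well fluorescence; 0% = enzyme with DMSO and 100% = DMSO without enzyme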
# aSyn 5UTR inh: MLPCN primary screen, SNCA 5' untranslated region | AID 1813, 2009 | alpha-synuclein 5'UTR reporter, inhibitor activity | inhibition, % (tested at 7.5 µM) | 300,000 compounds, 0.82% hits; in the data active = inhibition above about 60%;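 note: H4 neuroglioblastoma cells stably carrying SNCA 5'UTR luciferase fusion; 0% = DMSO wells and 100% = positive control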
# Numbers without * were called inactive; · = no result shown. Most compounds without a hit are left out; they make up all but 4.7% or so of the library.
SMILES,Mdm2 MdmX PPI,697 NFkB inh,Jurkat NFkB inh,IMP-1 inhibitor,VIM-2 inhibitor,aSyn 5UTR inh
O=S(=O)(Nc1nc2ccccc2s1)c1ccc(Br)s1,-2,-23,-14,-3,-2,3
CCn1c(SC(=O)NC2CCCCC2)nnc1-c1cccs1,11,-11,-16,-4,11*,-25
Cc1ccc(S(=O)(=O)CCc2ccncc2)cc1,37,-22,-2,0,2,2
CC(=O)Nc1ccc(S(=O)(=O)N(Cc2cc3ccc(C)cc3[nH]c2=O)CC2CCCO2)cc1 (stereo unspecified),-29,-44,-48,-1,-4,82*
CCn1c(N2CCN(Cc3ccc([N+](=O)[O-])cc3)CC2)nc2ccccc21,16,7,-7,23*,-1,14
COCCNC(=O)CCc1nnc(Cc2ccc(-c3ccccc3)cc2)o1,15,-10,9,-1,1,7
O=C(Nc1ccccc1N1CCOCC1)c1cccnc1Cl,7,2,-21,47*,1,1
COc1ccc(/C=C/c2nc(C#N)c(NCCN(C)C)o2)cc1OC,6,-60,-29,-3,10*,8
Cn1cnc(NCc2ccccc2)c1[N+](=O)[O-],18,-7,-7,-1,0,20
O=C(Oc1ccc(C(=S)N2CCOCC2)cc1)c1cccc(Cl)c1,17,2,6,-1,3,5
Cc1ccccc1-n1c(Cc2cccs2)n[nH]c1=S,-3,7,2,0,3,27
CSc1nc2[nH]c3c(c2c2ncnn12)CCCC3,2,-64,-12,-2,11*,12
COCCCNc1nnc(Cc2ccc(Cl)cc2)c(=O)[nH]1,49,5,43,0,0,66*
COc1ccc(/C=C2\Sc3ccc(C(=O)NCCCN4CCCC4)cc3N(C)C2=O)cc1OC,39,-22,-42,-1,11*,-25
CCOc1ccc(OCc2cccc(C(=O)N3CCCCCC3)c2)cc1,-13,-27,26,-2,-2,76*
Cc1ccc(N2C(=O)c3cccc4cccc(c34)C2=O)cc1,26,22,12,-1,-6,-11
CCCCn1c(N)c(N(CCOC)C(=O)c2cc(Cl)nc3ccccc23)c(=O)[nH]c1=O,22,10,-4,·,·,6
N#Cc1nc(-c2ccc(OCc3ccc(Cl)cc3)cc2)oc1NCCCn1ccnc1,5,-21,-28,-4,-5,-52
CCOC(=O)c1c(C)[nH]c(C)c1S(=O)(=O)NCc1cc(C)ccc1C,16,-9,-9,-1,1,8
O=C(c1ccco1)N1CCN(C(=O)c2cnn3c(C(F)(F)F)cc(-c4cccs4)nc23)CC1,21,6,19,2,4,20
Cc1nc2ccccn2c1-c1csc(Nc2cccc(O)c2)n1,·,·,·,-3,11*,49
COc1ccccc1NC(=O)C1=C(C)NC(SCC(=O)c2ccc(C)cc2)=C(C#N)C1c1ccco1 (stereo unspecified),·,·,·,4.5*,-3,·
CCN(CC)c1ccc(C=C(c2nnnn2-c2ccc(C)cc2)c2nnnn2-c2ccc(C)cc2)cc1,-50,-8,0,52*,-3,31
O=C(Nc1ccc(Cl)c(Cl)c1)C1=Cc2ccccc2OC1,-47,-61,-95,-3,-3,-202
CCc1ccc(-c2nc(C(N)=O)c3[nH]c(=O)n(-c4ccccc4OC)c3n2)cc1,49,-36,41,-5,-3,82*
SMILES,Mdm2 MdmX PPI,697 NFkB inh,Jurkat NFkB inh,IMP-1 inhibitor,VIM-2 inhibitor,aSyn 5UTR inh
CCCCN(Cc1nc2ccccc2c(=O)[nH]1)C(=O)CN1C(=O)NC2(CCCCC2)C1=O,16,22,-12,·,·,·
Cc1cc(C)n2cc(CSc3nnc(SCc4cn5c(C)cc(C)nc5n4)s3)nc2n1,·,·,·,-2,0,·
CC1CCN(S(=O)(=O)c2ccc(NC(=O)CCNC(=O)c3ccc(Cl)cc3)cc2)CC1,33,1,34,·,·,·
COc1ccc(COC(=O)C2CC(=O)N(Cc3ccc(C)cc3)C2)cc1 (stereo unspecified),6,-13,-1,1,-3,4
CCOC(=O)c1[nH]c(C)c(C(=O)OCC(=O)N2CCc3ccccc32)c1C,-1,-4,37,-3,-5,33
C=CCC(NC(C)c1ccccc1)c1ccco1 (stereo unspecified),2,2,-7,8.4*,2,-3
CCOC(=O)C1CCN(c2cc3c(cc2NC(=O)c2ccccc2F)n(C)c(=O)n3C)CC1,21,-4,-8,18*,1,29
Cc1cc(NC(=O)Cc2cccs2)no1,13,-20,-8,6.8*,-3,·
O=C1C=C(Nc2ccc(O)cc2)C(=O)c2ccccc21,-25,-52,6,-3,2,67*
CC(C)CCn1nc(C(=O)Nc2nc3c(s2)CCCC3)c2ccccc2c1=O,49,-27,13,0,-1,68*
COc1ccc(C(C)=O)cc1CC(=O)NCCCn1ccnc1,14,4,13,4.8*,-2,5
COc1cccc(NC(=O)CNC(=O)Cn2cnc3sc(C)c(C)c3c2=O)c1,9,-6,-7,-1,0,9
COc1cc(C(=O)N/N=C/C2CC=CCC2)cc(OC)c1OC (stereo unspecified),·,·,·,-5,-5,108*
O=S(=O)(NCCc1cccs1)c1ccc(Br)cc1,2,-6,-16,5.5*,1,0
COC(=O)[C@H](Cc1ccccc1)NC(=O)Cn1cnc2c(OCc3ccccc3)ncnc21,-22,-21,-22,·,·,·
Cc1nc(SCC(=O)c2ccccc2)c(C#N)c(-c2ccco2)c1C(=O)NCc1ccco1,34,0,16,5.0*,6,4
O=C(O)CC/C(=C\c1ccccc1[N+](=O)[O-])c1nc2ccccc2s1,25,5,-6,-2,8.8*,23
COc1ccc2ccccc2c1/C=N\NC(=O)c1cccnc1,27,-12,1,·,·,15
CCOC(=O)CCCCCC(=O)Nc1ccc2c(c1)CC(=O)N([C@H](C)CO)C[C@@H](C)[C@H](CN(C)Cc1ccc3c(c1)OCO3)O2,20,13,-10,·,·,·
O=C(Nc1ccc2oc(=O)ccc2c1)c1cc2ccccc2o1,-112,-64,-95,-3,0,-177
O=C(c1ccco1)N1CCN(c2ncnc3sc4c(c23)CCC4)CC1,29,-16,10,-1,2,-55
CC1CCN(c2nc3ccc(C(=O)NCCCN4CCCCC4)cc3s2)CC1,-18,-80,-45,-7,10*,-282
Cc1cc(=O)oc2cc(OCC(=O)N3CCN(c4ccccc4)CC3)c(Cl)cc12,18,-2,2,-2,-1,-28
CN(C)S(=O)(=O)c1cccc(NC(=S)Nc2cccc3cnccc23)c1,·,·,·,1,12*,-28
